The nature of test [1]: hit retest on RPL19A-GFP reporter strain – cell-based, S. cerevisiae, flow cytometry, cherry picks, mother/daughter gates, confirmation (AID 2270;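 active = GFP response below 50% of the DMSO control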). To be noted: 3 h, at 10 µM, stronger effect = lower value, 100 = same GFP as DMSO wells. In general terms: In flow cytometry, cells or beads pass a laser one at a time.
Test [2] is described as follows: yeast TOR pathway reporter LAP4-GFP change – cell-based, cherry picks, flow cytometry, mother/daughter gates, confirmation (AID 2271;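 active = GFP response above 150% of the DMSO control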;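 also: ratio of sample to DMSO plate mean so 100% equals DMSO level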). To be noted: S. cerevisiae LAP4-GFP strain, 3 h, at 10 µM, stronger effect = higher value, 100 means same as DMSO control. In outline: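 Material: Alexa Fluor 633-labelled Saccharomyces cerevisiae GFP-fusion strain, single-plex | Amount: Yeast cells seeded at OD600 of 0.2 | Buffer or medium: SC growth medium | Schedule: 3 h exposure, 30 °C | Measured by: HT flow cytometry, GFP fluorescence channel | Evaluation: % GFP response vs DMSO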

Test [3] is described as follows: TOR pathway reporter MEP2-GFP, retest of hits – S. cerevisiae, flow cytometry GFP, cherry picks, confirmation (AID 2272;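 active = GFP response above 150% of the DMSO control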;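 also: ratio of well signal to plate DMSO mean so 100% equals DMSO level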). As to conditions: S. cerevisiae MEP2-GFP strain, 3 h, at 10 µM, stronger effect = higher value.
Test [4] is described as follows: yeast AGP1-GFP fluorescence change, single-dose – cell-based, flow cytometry, S. cerevisiae, cherry picks, confirmation (AID 2273).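 Also: median GFP channel fluorescence over the whole cell population gate.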 As to conditions: S. cerevisiae AGP1-GFP strain, 3 h, at 10 µM.
Test [5] can be described thus: TOR pathway CIT2 reporter hit retest – S. cerevisiae, GFP fusion, cherry picks, mother/daughter gates, confirmation (AID 2274). As to conditions: S. cerevisiae CIT2-GFP strain, flow cytometry, 3 h, at 10 µM, stronger effect = higher value.
[6] abbreviates: measured here: daughter cell gate.
Setting [7] is: measured here: mother cell gate.
The mark [8] stands for this setting: measured here: daughter cell gate response.
Where [9] appears, read: measured here: mother cell gate response.

Structures are written as SMILES. Active and inactive are the calls of the source.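 The calls were made as follows, unless noted: active = GFP response above 150% of the DMSO level; inconclusive = fewer than 70 events counted for a yeast strain; inactive = the rest.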

As for `CS(=O)(=O)c1nc(-c2ccccc2)cc(C(F)(F)F)n1`, the GFP response vs DMSO in test [1] was 102% (inactive); in test [1] (setting [6]) it was 105%; in test [1] (setting [7]) it was 95.9%; in test [3] it was 146% (inactive). Besides, the values for the GFP response relative to DMSO in test [2], in test [2] (setting [8]) and in test [2] (setting [9]) were 192% (active), 179% and 189%, respectively. In addition, the GFP response, % of DMSO in test [4] was 102% (inactive); in test [5], 95.2% (inactive); in test [5] (setting [6]) it was 101%; in test [5] (setting [7]), 86.9%.

Turning to `O=C1ON=C(c2ccccc2)/C1=C/c1ccco1`, the GFP response vs DMSO in test [1] was 95.8% (inactive); in test [1] (setting [6]), 86.4%; in test [1] (setting [7]) it was 85.2%; in test [3], 141% (inactive). In addition, the GFP response relative to DMSO in test [2] was 169% (active); in test [2] (setting [8]) it was 137%; in test [2] (setting [9]), 161%. For the same molecule, the GFP response, % of DMSO in test [4] is 89.2% (inactive); in test [5], 83.5% (inactive); in test [5] (setting [6]), 92.7%; in test [5] (setting [7]) it was 70%.

Take `O=C(/C=C/c1c(F)cccc1Cl)c1ccc(F)cc1`: the GFP response vs DMSO was 104% (inactive) in test [1], 104% in test [1] (setting [6]), 101% in test [1] (setting [7]) and 157% (inactive) in test [3]. Further, the GFP response relative to DMSO in test [2] is 118% (inactive); in test [2] (setting [8]) it was 120%; in test [2] (setting [9]), 120%. Besides, the GFP response, % of DMSO was 104% (inactive) in test [4], 126% (inactive) in test [5], 129% in test [5] (setting [6]) and 120% in test [5] (setting [7]).

With `CCOc1ccccc1N1C(=O)CC(Sc2ncccc2C(=O)O)C1=O` (stereo not drawn), the GFP response vs DMSO was 101% (inactive) in test [1], 99% in test [1] (setting [6]), 102% in test [1] (setting [7]) and 120% (inactive) in test [3]. The values for the GFP response relative to DMSO in test [2], in test [2] (setting [8]) and in test [2] (setting [9]) were 106% (inactive), 106% and 107%, respectively. For the same molecule, the GFP response, % of DMSO in test [4] was 98.5% (inactive); in test [5], 103% (inactive); in test [5] (setting [6]), 105%; in test [5] (setting [7]) it was 102%.

In the case of `CC(C)c1nnc(NC(=O)c2nc(S(=O)(=O)Cc3ccc(F)cc3)ncc2Cl)s1`, the GFP response vs DMSO in test [1] is 95.8% (inactive); in test [1] (setting [6]) it was 96%; in test [1] (setting [7]) it was 96.9%; in test [3] it was 99.5% (inactive). Also, the values for the GFP response relative to DMSO in test [2], in test [2] (setting [8]) and in test [2] (setting [9]) were 101% (inactive), 102% and 99.5%, respectively. Besides, the GFP response, % of DMSO was 102% (inactive) in test [4], 99.3% (inactive) in test [5], 100% in test [5] (setting [6]) and 100% in test [5] (setting [7]).

On to `CCOC(=O)c1sc(Nc2nc3c(OC)cccc3s2)nc1C`, for which the GFP response vs DMSO in test [1] is 103% (inactive); in test [1] (setting [6]) it was 77.4%; in test [1] (setting [7]) it was 69%; in test [3] it was 112% (inactive). For the same molecule, the GFP response relative to DMSO is 97% (inactive) in test [2], 94.2% in test [2] (setting [8]) and 92% in test [2] (setting [9]). Besides, the GFP response, % of DMSO was 106% (inactive) in test [4], 100% (inactive) in test [5], 90.2% in test [5] (setting [6]) and 90.7% in test [5] (setting [7]).

As for `COc1cccc2c1Oc1ncccc1N(C(=O)CCC(=O)NCc1ccccc1)C2`, the GFP response vs DMSO in test [1] is 99.2% (inactive); in test [1] (setting [6]) it was 98.1%; in test [1] (setting [7]), 101%; in test [3], 103% (inactive). For the same molecule, the GFP response relative to DMSO is 97% (inactive) in test [2], 95.9% in test [2] (setting [8]) and 97.3% in test [2] (setting [9]). Further, the GFP response, % of DMSO is 102% (inactive) in test [4], 98.8% (inactive) in test [5], 99.2% in test [5] (setting [6]) and 98.1% in test [5] (setting [7]).

As to `Oc1c(Br)cc(Br)cc1C=Nc1cccc2ncccc12`, the GFP response vs DMSO in test [1] was 104% (inactive); in test [1] (setting [6]) it was 93.9%; in test [1] (setting [7]), 98.6%; in test [3], 103% (inactive). The GFP response relative to DMSO in test [2] was 125% (inactive); in test [2] (setting [8]), 110%; in test [2] (setting [9]) it was 126%. In addition, the GFP response, % of DMSO was 95.7% (inactive) in test [4], 97.3% (inactive) in test [5], 99.2% in test [5] (setting [6]) and 89.5% in test [5] (setting [7]).

In the case of `C/C(=N\NC(=O)c1ccc(Cl)cc1)c1cccc(NC(=O)C(C)C)c1`, the GFP response vs DMSO in test [1] was 95.8% (inactive); in test [1] (setting [6]), 95.1%; in test [1] (setting [7]), 95.8%; in test [3], 96.2% (inactive). In addition, the GFP response relative to DMSO in test [2] was 99.2% (inactive); in test [2] (setting [8]), 99.2%; in test [2] (setting [9]), 97.2%. Also, the GFP response, % of DMSO in test [4] was 97.2% (inactive); in test [5] it was 101% (inactive); in test [5] (setting [6]), 101%; in test [5] (setting [7]), 101%.

Turning to `O=C1C2C3C=CC(CO)(O3)C2C(=O)N1c1ccc(-c2ccccc2)cc1` (stereo not drawn), the GFP response vs DMSO is 109% (inactive) in test [1], 103% in test [1] (setting [6]), 94.9% in test [1] (setting [7]) and 103% (inactive) in test [3]. Besides, the figures for the GFP response relative to DMSO in test [2], in test [2] (setting [8]) and in test [2] (setting [9]) were 334% (active), 156% and 304%, respectively. Moreover, the GFP response, % of DMSO in test [4] is 97.8% (inactive); in test [5], 91.5% (inactive); in test [5] (setting [6]), 97.4%; in test [5] (setting [7]), 82.1%.

Consider `COC(=O)Nc1ccc2c(c1)N(C(=O)CCN1CCN3CCCC3C1)c1ccccc1CC2` (stereo not drawn), for which the GFP response vs DMSO was 102% (inactive) in test [1], 101% in test [1] (setting [6]), 102% in test [1] (setting [7]) and 104% (inactive) in test [3]. In addition, the GFP response relative to DMSO is 96.2% (inactive) in test [2], 97.2% in test [2] (setting [8]) and 99.3% in test [2] (setting [9]). Besides, the GFP response, % of DMSO was 106% (inactive) in test [4], 104% (inactive) in test [5], 99.7% in test [5] (setting [6]) and 105% in test [5] (setting [7]).

With `O=C(NCc1ccccc1)c1nc(S(=O)(=O)Cc2ccccc2)ncc1Cl`, the GFP response vs DMSO in test [1] is 101% (inactive); in test [1] (setting [6]) it was 99.2%; in test [1] (setting [7]) it was 98.5%; in test [3], 100% (inactive). The GFP response relative to DMSO in test [2] was 108% (inactive); in test [2] (setting [8]) it was 108%; in test [2] (setting [9]), 108%. Moreover, the GFP response, % of DMSO in test [4] was 104% (inactive); in test [5], 96.5% (inactive); in test [5] (setting [6]), 93.2%; in test [5] (setting [7]), 98.7%.

On to `CC(C)c1ccc(C2C3CSCC=C3C(C#N)=C(N)C2(C#N)C#N)cc1` (stereo not drawn), for which the GFP response vs DMSO in test [1] is 97.2% (inactive); in test [1] (setting [6]), 97.8%; in test [1] (setting [7]), 95.3%; in test [3] it was 101% (inactive). For the same molecule, the GFP response relative to DMSO in test [2] is 111% (inactive); in test [2] (setting [8]), 108%; in test [2] (setting [9]) it was 115%. The GFP response, % of DMSO in test [4] is 105% (inactive); in test [5], 99.7% (inactive); in test [5] (setting [6]), 100%; in test [5] (setting [7]), 97.7%.

Source of the values: PubChem BioAssay.
